Assay results published in ChEMBL document CHEMBL1123038, “Potential neuroleptic agents. 3. Chemistry and antidopaminergic properties of substituted 6-methoxysalicylamides” (J Med Chem, 1985).

Columns and labels:
Assay type in all cases: functional
Conditions in all cases: ip
[1] = system: Rattus norvegicus; assay: Compound was evaluated in vivo its antagonist activity against apomorphine induced behavioral syndrome such as Stereotypy in rat after intraperitoneal administration; activity value ranges from 2.4-2.7
Summary of the method: (§1)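 Male Sprague-Dawley rats (275–325 g) got compound ip (saline, or acetic acid/distilled water vehicle) 60 min ahead of sc apomorphine 1 mg/kg given into the neck. Stereotypy strength was scored 5, 20, 40 and 60 min after apomorphine. […] It was computed by Theil's method with Sen tie correction, using 5–6+ dose levels and 6–8 animals per dose.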

[2] = system: Rattus norvegicus; assay: Compound was evaluated in vivo for antagonist activity against apomorphine induced behavioral syndrome such as Hyperactivity in rat after intraperitoneal administration; activity value ranges from 0.65-0.85
[3] = system: Rattus norvegicus; assay: Compound was evaluated in vivo its antagonist activity against apomorphine induced behavioral syndrome such as Stereotypy in rat after intraperitoneal administration; activity value ranges from 1.8-2.2; summary of the method: as §1
[4] = system: Rattus norvegicus; assay: Compound was evaluated in vivo for antagonist activity against apomorphine induced behavioral syndrome such as Hyperactivity in rat after intraperitoneal administration; activity value ranges from 0.46-0.49
[5] = system: Rattus norvegicus; assay: Compound was evaluated in vivo for antagonist activity against apomorphine induced behavioral syndrome such as Hyperactivity in rat after intraperitoneal administration; activity value ranges from 0.78-1.07
[6] = system: Rattus norvegicus; assay: Compound was evaluated in vivo its antagonist activity against apomorphine induced behavioral syndrome such as Stereotypy in rat after intraperitoneal administration; activity value ranges from 13.8-14.1; summary of the method: as §1
[7] = system: Rattus norvegicus; assay: Compound was evaluated in vivo for antagonist activity against apomorphine induced behavioral syndrome such as Hyperactivity in rat after intraperitoneal administration; activity value ranges from 0.42-0.43
[8] = system: Rattus norvegicus; assay: Compound was evaluated in vivo its antagonist activity against apomorphine induced behavioral syndrome such as Stereotypy in rat after intraperitoneal administration; activity value ranges from 0.65-0.66; summary of the method: as §1
[9] = system: Rattus norvegicus; assay: Compound was evaluated in vivo its antagonist activity against apomorphine induced behavioral syndrome such as Stereotypy in rat after intraperitoneal administration; activity value ranges from 7.6-8.3; summary of the method: as §1
[10] = system: Rattus norvegicus; assay: Compound was evaluated in vivo for antagonist activity against apomorphine induced behavioral syndrome such as Hyperactivity in rat after intraperitoneal administration; activity value ranges from 0.36-0.43
[11] = system: Rattus norvegicus; assay: Compound was evaluated in vivo for antagonist activity against apomorphine induced behavioral syndrome such as Hyperactivity in rat after intraperitoneal administration; activity value ranges from 0.11-0.13
Summary of the method: (§2)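 Male Sprague-Dawley rats (275–325 g) received test compound ip (in saline, or acetic acid plus distilled water) 60 min before apomorphine 1 mg/kg sc into the neck. Behaviour was scored at 5, 20, 40 and 60 min after apomorphine.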

[12] = system: Rattus norvegicus; assay: Compound was evaluated in vivo its antagonist activity against apomorphine induced behavioral syndrome such as Stereotypy in rat after intraperitoneal administration; activity value ranges from 0.24-0.25; summary of the method: as §1
[13] = system: Rattus norvegicus; assay: Compound was evaluated in vivo for antagonist activity against apomorphine induced behavioral syndrome such as Hyperactivity in rat after intraperitoneal administration; activity value ranges from 0.45-0.49
[14] = system: Rattus norvegicus; assay: Compound was evaluated in vivo its antagonist activity against apomorphine induced behavioral syndrome such as Stereotypy in rat after intraperitoneal administration; activity value ranges from 0.56-0.95; summary of the method: as §1
[15] = system: Rattus norvegicus; assay: Compound was evaluated in vivo for antagonist activity against apomorphine induced behavioral syndrome such as Hyperactivity in rat after intraperitoneal administration; activity value ranges from 1.58-1.78
[16] = system: Rattus norvegicus; assay: Compound was evaluated in vivo its antagonist activity against apomorphine induced behavioral syndrome such as Stereotypy in rat after intraperitoneal administration; activity value ranges from 2.82-3.02; summary of the method: as §1
[17] = system: Rattus norvegicus; assay: Compound was evaluated in vivo for antagonist activity against apomorphine induced behavioral syndrome such as Hyperactivity in rat after intraperitoneal administration; activity value ranges from 0.19-0.20
[18] = system: Rattus norvegicus; assay: Compound was evaluated in vivo its antagonist activity against apomorphine induced behavioral syndrome such as Stereotypy in rat after intraperitoneal administration activity value ranges from 0.81-0.95; summary of the method: as §1
[19] = system: Rattus norvegicus; assay: Compound was evaluated in vivo for antagonist activity against apomorphine induced behavioral syndrome such as Hyperactivity in rat after intraperitoneal administration; activity value ranges from 0.054-0.055
[20] = system: Rattus norvegicus; assay: Compound was evaluated in vivo its antagonist activity against apomorphine induced behavioral syndrome such as Stereotypy in rat after intraperitoneal administration; activity value ranges from 0.30-0.33; summary of the method: as §1
[21] = system: Rattus norvegicus; assay: Compound was evaluated in vivo its antagonist activity against apomorphine induced behavioral syndrome such as Stereotypy in rat after intraperitoneal administration; activity value ranges from 0.74-0.87; summary of the method: as §1
[22] = system: Rattus norvegicus; assay: Compound was evaluated in vivo for antagonist activity against apomorphine induced behavioral syndrome such as Hyperactivity in rat after intraperitoneal administration; activity value ranges from 0.14-0.18
[23] = system: Rattus norvegicus; assay: Compound was evaluated in vivo its antagonist activity against apomorphine induced behavioral syndrome such as Stereotypy in rat after intraperitoneal administration; activity value ranges from 0.89-1.02; summary of the method: as §1
[24] = system: Rattus norvegicus; assay: Compound was evaluated in vivo for antagonist activity against apomorphine induced behavioral syndrome such as Hyperactivity in rat after intraperitoneal administration; activity value ranges from 1.15-1.26
[25] = system: Rattus norvegicus; assay: Compound was evaluated in vivo its antagonist activity against apomorphine induced behavioral syndrome such as Stereotypy in rat after intraperitoneal administration; activity value ranges from 2.0-2.0; summary of the method: as §1
[26] = system: Rattus norvegicus; assay: Compound was evaluated in vivo for antagonist activity against apomorphine induced behavioral syndrome such as Hyperactivity in rat after intraperitoneal administration; activity value ranges from 1.07-1.15
[27] = system: Rattus norvegicus; assay: Compound was evaluated in vivo for antagonist activity against apomorphine induced behavioral syndrome such as Hyperactivity in rat after intraperitoneal administration; activity value ranges from 5.2-6.9
[28] = system: Rattus norvegicus; assay: Compound was evaluated in vivo its antagonist activity against apomorphine induced behavioral syndrome such as Stereotypy in rat after intraperitoneal administration; activity value ranges from 0.52-0.55; summary of the method: as §1
[29] = system: Rattus norvegicus; assay: Compound was evaluated in vivo for antagonist activity against apomorphine induced behavioral syndrome such as Hyperactivity in rat after intraperitoneal administration; activity value ranges from 0.11-0.16
[30] = system: Rattus norvegicus; assay: Compound was evaluated in vivo for antagonist activity against apomorphine induced behavioral syndrome such as Hyperactivity in rat after intraperitoneal administration; activity value ranges from 2.7-3.8
[31] = system: Rattus norvegicus; assay: Compound was evaluated in vivo its antagonist activity against apomorphine induced behavioral syndrome such as Stereotypy in rat after intraperitoneal administration; activity value ranges from 15.1-15.8; summary of the method: as §1
[32] = system: Rattus norvegicus; assay: Compound was evaluated in vivo its antagonist activity against apomorphine induced behavioral syndrome such as Stereotypy in rat after intraperitoneal administration
[33] = system: Rattus norvegicus; assay: Compound was evaluated in vivo for antagonist activity against apomorphine induced behavioral syndrome such as Hyperactivity in rat after intraperitoneal administration; activity value ranges from 0.27-0.35; summary of the method: as §2
[34] = system: Rattus norvegicus; assay: Compound was evaluated in vivo its antagonist activity against apomorphine induced behavioral syndrome such as Stereotypy in rat after intraperitoneal administration; activity value ranges from 6.5-6.8; summary of the method: as §1
[35] = system: Rattus norvegicus; assay: Compound was evaluated in vivo for antagonist activity against apomorphine induced behavioral syndrome such as Hyperactivity in rat after intraperitoneal administration; activity value ranges from 6.0-6.2

Q: How did the ED50 [1] turn out when CCN1CCC[C@H]1CNC(=O)c1c(O)ccc(Cl)c1OC was run?
A: 2.5 µmol/kg

Q: What about the ED50 [2] of the same compound?
A: 0.78 µmol/kg

Q: Which ED50 [3] does the source give for CCOc1c(Br)ccc(OC)c1C(=O)NC[C@@H]1CCCN1CC here?
A: 1.9 µmol/kg

Q: What about the ED50 [4] of the same compound?
A: 0.47 µmol/kg

Q: What does the source list for CCc1ccc(OC)c(C(=O)NC[C@@H]2CCCN2CC)c1OC?
A: ED50 [5]: 0.95 µmol/kg; ED50 [6]: 14.1 µmol/kg

Q: CCCN1CCC[C@H]1CNC(=O)c1c(OC)ccc(Br)c1O was tested. Which ED50 [7] did it give?
A: 0.43 µmol/kg

Q: And the ED50 [8]?
A: 0.66 µmol/kg

Q: CCN1CCC[C@H]1CNC(=O)c1c(O)cccc1OC was tested. Which ED50 [9] did it give?
A: 7.8 µmol/kg

Q: And the ED50 [10]?
A: 0.4 µmol/kg

Q: Which ED50 [11] does the source give for CCc1ccc(OC)c(C(=O)NC[C@@H]2CCCN2CC)c1O here?
A: 0.12 µmol/kg

Q: And the ED50 [12]?
A: 0.25 µmol/kg

Q: What does the source list for CCc1ccc(O)c(C(=O)NC[C@@H]2CCCN2CC)c1OC?
A: ED50 [13]: 0.47 µmol/kg; ED50 [14]: 0.79 µmol/kg

Q: How did the ED50 [15] turn out when CCN1CCC[C@H]1CNC(=O)c1c(OC)ccc(Br)c1O (stereo in doubt; 26) was run?
A: 0.055 µmol/kg

Q: And the ED50 [16]?
A: 0.32 µmol/kg

Q: For CCN1CCC[C@H]1CNC(=O)c1c(OC)ccc(Cl)c1O, which ED50 [17] is on record?
A: 0.2 µmol/kg

Q: What about the ED50 [18] of the same compound?
A: 0.87 µmol/kg

Q: Which ED50 [19] does the source give for CCN1CCC[C@H]1CNC(=O)c1c(OC)ccc(Br)c1O (stereo in doubt; 11) here?
A: 0.055 µmol/kg

Q: What about the ED50 [20] of the same compound?
A: 0.32 µmol/kg

Q: Which ED50 [21] does the source give for CCCc1ccc(OC)c(C(=O)NC[C@@H]2CCCN2CC)c1O here?
A: 0.79 µmol/kg

Q: And the ED50 [22]?
A: 0.16 µmol/kg

Q: Which results are given for CCN1CCC[C@H]1CNC(=O)c1c(OC)ccc(C)c1O?
A: ED50 [23]: 0.95 µmol/kg; ED50 [24]: 1.23 µmol/kg

Q: What does the source list for CCN1CCC[C@H]1CNC(=O)c1c(OC)ccc(I)c1OC?
A: ED50 [25]: 2.1 µmol/kg; ED50 [26]: 1.12 µmol/kg

Q: For CCN1CCC[C@H]1CNC(=O)c1c(OC)ccc(Cl)c1OC, which ED50 [27] is on record?
A: 6.3 µmol/kg

Q: What does the source list for CCN1CCC[C@H]1CNC(=O)c1c(OC)ccc(I)c1O [IOLOPRIDE]?
A: ED50 [28]: 0.54 µmol/kg; ED50 [29]: 0.15 µmol/kg

Q: For CCCN1CCC[C@H]1CNC(=O)c1c(OC)ccc(Br)c1OC, which ED50 [30] is on record?
A: 3.4 µmol/kg

Q: What about the ED50 [31] of the same compound?
A: 15.5 µmol/kg

Q: O=C(CCCN1CCC(O)(c2ccc(Cl)cc2)CC1)c1ccc(F)cc1 [HALOPERIDOL] was tested. Which ED50 [32] did it give?
A: 0.27 µmol/kg

Q: And the ED50 [33]?
A: 0.29 µmol/kg

Q: CCN1CCC[C@H]1CNC(=O)c1c(O)ccc(Br)c1OC was tested. Which ED50 [34] did it give?
A: 6.6 µmol/kg

Q: And the ED50 [35]?
A: 6.2 µmol/kg
